Measurements gathered from unrelated publications.
Compare with care: the assays were run in different laboratories.

Oc1c(-n2ccnn2)cnn1-c1cc(N2CCOCC2)ncn1
half-life (male rat, plasma; intravenous, 5 mg/kg): 3.1 h

N#Cc1[nH]nnc1-c1csc(-c2ccc(Cl)cc2)n1
half-life (male Sprague-Dawley rat, plasma; oral, 10 mg/kg): 2.9 h

CNCc1cc(-c2ccccc2F)n(S(=O)(=O)c2cccnc2)c1
half-life (Sprague-Dawley rat, plasma; oral, 10 mg/kg): 1.29 h

Cc1cnc(N2CC3(CCOCC3)C2)c(C(=O)Nc2ccc(C(=O)N3CCc4cc(C(=O)Nc5c(C)cccc5F)sc4-c4ccccc43)cc2)c1
half-life (rat, plasma; intravenous, 0.1 mg/kg, single dose): ~2.3 h

Oc1c(Br)cc(Cl)c2cccnc12
half-life (Sprague-Dawley rat, plasma; oral, 20 mg/kg): 5.6 h

CCc1cc(OC)c2nccc(N3CCc4c(cc(Cn5ccnc5)cc4-c4cn(C)nc4C(F)(F)F)C3=O)c2c1
half-life (male Sprague-Dawley rat, plasma; oral, 50 mg/kg): 1.3 h

CCOC(=O)[C@@]12C[C@@H]1[C@@H](n1ccc3c(NC)nc(C#Cc4ccc(Cl)s4)nc31)[C@H](O)[C@@H]2O
half-life (male Sprague-Dawley rat, plasma; intravenous, 0.5 mg/kg): 1.31 h

CCc1cc(C(=O)NC)c2nccc(N3CCc4c(cc(Cn5ccnc5)cc4-c4cn(C)nc4C(F)(F)F)C3=O)c2c1
half-life (male Sprague-Dawley rat, plasma; oral, 50 mg/kg, single dose): 3.8 h

Cc1c(-c2ccccc2)cccc1N1C(=O)c2cc(CN[C@H](C(=O)O)C(C)O)c(OCc3cccc(C#N)c3)cc2C1=O (stereo partly drawn)
half-life (Sprague-Dawley rat, plasma; oral, 50 mg/kg): 4.33 h

COc1ccc(C(C)=O)c(O)c1
half-life (male Sprague-Dawley rat, plasma; oral, 100 mg/kg): 3.37 h

O=C(Nc1cc(F)c(F)c(F)c1)c1ccc(F)c(S(=O)(=O)NCc2cccc(B(O)O)c2)c1
half-life (male Sprague-Dawley rat, plasma; intravenous, 2 mg/kg): 0.94 h

CC(C)(O)[C@H]1CC[C@H](Nc2ccc3ncc(-c4cccc(C(F)(F)F)c4)n3n2)CC1
half-life (female Sprague-Dawley rat, plasma; oral, 40 mg/kg): 4.1 h

N#Cc1ccc(Nc2nc(N)cc(Oc3c(F)cc(-c4ccc(C#N)cc4)cc3F)n2)cc1
half-life (Sprague-Dawley rat, plasma; intravenous, 1 mg/kg): 1.25 h

COc1cc2c3c(n(CCCN4CCOCC4)c(=O)c2cc1OC)-c1cc2c(cc1C3=O)OCO2
half-life (male Fischer 344 rat, plasma; intravenous, 24 mg/m², single dose): 3.6 h

N#Cc1[nH]nnc1-c1cccc(-c2cc(F)cc(C(F)(F)F)c2)c1
half-life (male Sprague-Dawley rat, plasma; oral, 10 mg/kg): 2.6 h

CNCc1cc(-c2ccccc2F)n(S(=O)(=O)c2cccnc2)c1
half-life (male Sprague-Dawley rat, plasma; oral, 10 mg/kg): 1 h

COCCOC(=O)C1=C(C)NC(C)=C(C(=O)OC(C)C)C1c1cccc([N+](=O)[O-])c1 (stereo not drawn)
half-life (male Sprague-Dawley rat, plasma; intravenous, 3 mg/kg): 6.7 h

CC[C@H](C)[C@H](NC(=O)[C@H](Cc1ccccc1)NC(=O)[C@H](CCC(=O)O)NC(=O)[C@H](CCCNC(=N)N)NC(=O)[C@H](C)NC(=O)[C@H](C)NC(=O)[C@H](CCC(N)=O)NC(=O)[C@H](CCC(=O)O)NC(=O)[C@H](CCC(=O)O)NC(=O)[C@H](CC(C)C)NC(=O)[C@H](Cc1ccc(O)cc1)NC(=O)[C@H](CO)NC(=O)[C@H](CO)NC(=O)[C@@H](NC(=O)[C@H](CC(=O)O)NC(=O)[C@H](CO)NC(=O)[C@@H](NC(=O)[C@H](Cc1ccccc1)NC(=O)[C@@H](NC(=O)CNC(=O)[C@H](CCC(=O)O)NC(=O)[C@H](C)NC(=O)CCc1c[nH]cn1)[C@@H](C)O)[C@@H](C)O)C(C)C)C(=O)N[C@@H](C)C(=O)N[C@@H](Cc1c[nH]c2ccccc12)C(=O)N[C@@H](CC(C)C)C(=O)N[C@H](C(=O)N[C@@H](CCCNC(=N)N)C(=O)NCC(=O)N[C@@H](CCCNC(=N)N)C(=O)N[C@@H](CCCCNC(=O)COCCOCCNC(=O)COCCOCCNC(=O)CC[C@H](NC(=O)CCCCCCCCCCCCCCCCC(=O)O)C(=O)O)C(=O)O)C(C)C
half-life (rat, plasma; subcutaneous, 20 nmol/kg): 13 h

CCNC(=O)c1nc(-c2ccc3[nH]c(-c4nc(C)no4)cc3c2)c(C)[nH]1
half-life (Sprague-Dawley rat, plasma; intravenous, 1 mg/kg): 0.9 h

COc1nc(-c2cc(C)c(N[C@@H](C)c3cc(F)cc(F)c3)nn2)ccc1-n1cnc(C)c1
half-life (male Sprague-Dawley rat, plasma; oral, 5 mg/kg, single dose): 2.2 h

C#Cc1cccc(Nc2ncnc3cc(OCCOC)c(OCCOC)cc23)c1
half-life (male Sprague-Dawley rat, plasma; oral, 12 mg/kg, single dose): 2.25 h

COc1ccc2c(=O)n(C)c(-c3ccccc3)nc2c1
half-life (male Sprague-Dawley rat, plasma; intravenous, 2 mg/kg): 0.83 h

O=C(Nc1ccc(C(F)(F)F)cc1F)N1CCC(Cc2cccc(Oc3ccc(C(F)(F)F)cn3)c2)CC1
half-life (male Sprague-Dawley rat, blood; oral, 1 mg/kg): 5.8 h

COc1ccc2c(Cc3ccccc3F)c3n(c(=O)c2c1OC)CCc1cc2c(cc1-3)OCO2
half-life (rat, plasma; intravenous, 5 mg/kg): 3.07 h
